Data on 1 molecule can be found in article PMC6110378 (The Pediatric Infectious Disease Journal, 2018).

≈ marks a conversion by molar mass, not a printed value. Starred links: 1 amine or outer side, 2 acyl side, 3 side chain; linkers in the order of their positions; H or OH if unused. Positions of bridges follow the written chain, without caps; N, C: chain ends. Non-standard residues stand in square brackets, D forms with d. Residues, ends and D or L forms follow the SMILES beside them. *: point of attachment. hTyr(3S-OH,4S-OH,3'-OSO3H) = N[C@H](C(=O)O)[C@H](O)[C@@H](O)c1ccc(O)c(OS(=O)(=O)O)c1; Orn(4R-OH,5R-OH) = O=C([C@H](C[C@@H](O)[C@@H](O)N[*:3])N[*:1])[*:2]; Pro(3S-OH,4S-Me) = C[C@H]1CN[C@H](C(=O)O)[C@H]1O; X1 = CCCCCOc1ccc(-c2cc(-c3ccc(C(=O)*)cc3)no2)cc1; Gln(3R-OH) = NC(=O)C[C@@H](O)[C@H](N)C(=O)O; Hyp = O=C(O)[C@@H]1C[C@@H](O)CN1

One data set has as its system Candida. In words: MIC values of isolates from infants with invasive candidiasis. The data set is classed as cell-based.
A further data set in a line: Population PK model. Type of data set: in vivo, human infants. The conditions noted are these: 2-compartment population PK model, 64 infants. In short, it runs like this: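 The dataset was 287 HPLC-measured plasma concentrations from 64 infants aged 3–119 days in 4 pediatric trials, at doses of 0.75–10 mg/kg. A 2-compartment model was fitted in Pmetrics, with infusion into the central compartment and observations weighted by inverse assay variance. Clearance was allometrically scaled. Clearance and volume were normalized to the 1.8 kg mean weight. Kcp and Kpc are central↔peripheral transfer rates. Fit was assessed from observed versus predicted values, r2, bias and imprecision.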

Data set [1] has as its system hematogenous Candida meningoencephalitis. The conditions noted are these: rabbit model of hematogenous Candida meningoencephalitis; cited from earlier work.

In the data set with Candida (isolates of infants in the 2 mg/kg study (n = 17)), `CCCCCOc1ccc(-c2cc(-c3ccc(C(=O)N[C@H]4C[C@@H](O)[C@@H](O)NC(=O)[C@@H]5[C@@H](O)[C@@H](C)CN5C(=O)[C@H]([C@H](O)CC(N)=O)NC(=O)[C@H]([C@H](O)[C@@H](O)c5ccc(O)c(OS(=O)(=O)O)c5)NC(=O)[C@@H]5C[C@@H](O)CN5C(=O)[C@H]([C@@H](C)O)NC4=O)cc3)no2)cc1` [micafungin] (X1-[Orn(4R-OH,5R-OH)]T[Hyp][hTyr(3S-OH,4S-OH,3'-OSO3H)][Gln(3R-OH)][Pro(3S-OH,4S-Me)]; lactam 1-C) registered an MIC90 of 1 µg/mL (≈ 0.787 µM). The molecule also returned an MIC90 in the data set on Candida (isolates of infants in the 10 mg/kg study (n = 12)) of 2 µg/mL (≈ 1.57 µM). For the same molecule, the “Vstd (volume in the central compartment), median” value in “Population PK model” (normalized to 1.8 kg, median) is recorded as 0.43 L/1.8 kg. In the data set “Population PK model” (mean (range)), the “Kcp (rate of drug moving from the central to the peripheral compartment), mean” value is reported as 1.74 (0.035–5.966) h^–1 and the “Kpc (rate of drug moving from the peripheral to the central compartment), mean” value is given as 1.92 (0.090–5.970) h^–1. Moreover, in the data set “Population PK model” (median), the “Kcp, median” value worked out at 0.99 h^–1 and the “Kpc, median” value stood at 2.00 h^–1. In data set [1], the “AUC:MIC ratio PD target for near-maximal effect” value is given as 1332 and the “CNS PD target AUC for near-maximal effect” value is “approximately 166.5 mg·h/L”.
